Measured values reported in ChEMBL document CHEMBL1909531, “Mitochondrial respiration inhibitors suppress protein translation and hypoxic signaling via the hyperphosphorylation and inactivation of translation initiation factor eIF2α and elongation factor eEF2” (J Nat Prod, 2011).
The source made the active and inactive calls.

What was measured:
MDA-MB-231 [1] = test: Inhibition of cellular respiration in human MDA-MB-231 cells assessed as rate of oxygen consumption; format: functional, cell-based
Procedure, shortened: (§1)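 Whole-cell oxygen consumption measured with a Clarke-type oxygen electrode during a concentration-response series. Cells in serum-free DMEM/F12 medium at 30 °C.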

T47D [2] = test: Inhibition of cellular respiration in human T47D cells assessed as rate of oxygen consumption at 0.001 to 0.1 uM; format: functional, cell-based; procedure, shortened: as §1
MDA-MB-231 [3] = test: Reduction in ATP level in human MDA-MB-231 cells after 72 hrs by HPLC-UV analysis; format: functional, cell-based
Procedure, shortened: (§2)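 5 × 10^5 cells per well seeded in DMEM/F12 with 10% FBS. After 24 h, half the medium replaced with serum-free DMEM/F12 containing compound. After exposure, cells washed in cold DPBS and extracted with cold 0.4 M perchloric acid, then neutralized with K2CO3. ATP quantified by reversed-phase C18 HPLC-UV using 50 mM potassium phosphate pH 6.0/MeOH at 0.7 mL/min.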

T47D [4] = test: Reduction in ATP level in human T47D cells after 72 hrs by HPLC-UV analysis; format: functional, cell-based; procedure, shortened: as §2
T47D [5] = test: Reduction in ATP level in human T47D cells after 48 hrs by HPLC-UV analysis; format: functional, cell-based; procedure, shortened: as §2
T47D [6] = test: Reduction in ATP level in human T47D cells at 0.01 to 0.1 uM after 72 hrs by HPLC-UV analysis; format: functional, cell-based; procedure, shortened: as §2
T47D [7] = test: Antiproliferative activity against human T47D cells assessed as cell viability at 0.01 to 0.1 uM after 72 hrs by SRB assay; format: functional
Procedure, shortened: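 T47D cells grown in DMEM/F12 with 10% FBS and penicillin/streptomycin, then exposed for 72 h in a parallel 96-well viability study. Cells fixed in the wells with no aspiration or wash, stained by sulforhodamine B, and read by OD. % inhibition = [1 − (OD treated/OD medium control)] × 100.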

[8] = biological target: Serine/threonine-protein kinase mTOR (Homo sapiens) (UniProt P42345); test: Inhibition of mTOR-mediated 4E-BP1 phosphorylation on Thr 37/46 in human T47D cells at 0.1 to 1 uM after 30 mins by Western blotting; format: cell-based
Procedure, shortened: (§3)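 0.8 × 10^6 cells per well exposed for 30 min at 37 °C, 5% CO2, in DMEM/F12 with 5% FBS. Cells washed with cold DPBS and lysed in modified RIPA (pH 7.6) with protease and phosphatase inhibitors. 40 µg protein run on 4–20% SDS-PAGE and blotted. Phospho-site-specific primary antibodies at 1:1,000, HRP anti-rabbit IgG, chemiluminescence on film.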

[9] = biological target: Serine/threonine-protein kinase mTOR (Homo sapiens) (UniProt P42345); test: Inhibition of mTORC1-mediated rpS6 phosphorylation on Ser 235/236 in human T47D cells at 0.1 to 1 uM after 30 mins by Western blotting; format: cell-based; procedure, shortened: as §3
[10] = biological target: Serine/threonine-protein kinase mTOR (Homo sapiens) (UniProt P42345); test: Inhibition of mTORC1-mediated eIF4E phosphorylation on Ser 209 in human T47D cells at 0.1 to 1 uM after 30 mins by Western blotting; format: cell-based; procedure, shortened: as §3
[11] = biological target: Serine/threonine-protein kinase mTOR (Homo sapiens) (UniProt P42345); test: Inhibition of mTOR in human T47D cells assessed as eIF2alpha hyperphosphorylation on Ser 51 at 0.1 to 1 uM after 30 mins by Western blotting; format: cell-based; procedure, shortened: as §3
[12] = biological target: Serine/threonine-protein kinase mTOR (Homo sapiens) (UniProt P42345); test: Inhibition of mTOR in human T47D cells assessed as eEF2 hyperphosphorylation on Ser 56 at 0.1 to 1 uM after 30 mins by Western blotting; format: cell-based; procedure, shortened: as §3
[13] = biological target: Serine/threonine-protein kinase mTOR (Homo sapiens) (UniProt P42345); test: Inhibition of mTOR-mediated 4E-BP1 phosphorylation on Thr 37/46 in human MDA-MB-231 cells at 0.1 to 1 uM after 30 mins by Western blotting; format: cell-based; procedure, shortened: as §3
[14] = biological target: Serine/threonine-protein kinase mTOR (Homo sapiens) (UniProt P42345); test: Inhibition of mTOR-mediated rpS6 phosphorylation on Ser 235/236 in human MDA-MB-231 cells at 0.1 to 1 uM after 30 mins by Western blotting; format: cell-based; procedure, shortened: as §3
[15] = biological target: Serine/threonine-protein kinase mTOR (Homo sapiens) (UniProt P42345); test: Inhibition of mTOR-mediated eIF4E phosphorylation on Ser 209 in human MDA-MB-231 cells at 0.1 to 1 uM after 30 mins by Western blotting; format: cell-based; procedure, shortened: as §3
[16] = biological target: Serine/threonine-protein kinase mTOR (Homo sapiens) (UniProt P42345); test: Inhibition of mTOR in human MDA-MB-231 cells assessed as eIF2alpha hyperphosphorylation on Ser 51 at 0.1 to 1 uM after 30 mins by Western blotting; format: cell-based; procedure, shortened: as §3
[17] = biological target: Serine/threonine-protein kinase mTOR (Homo sapiens) (UniProt P42345); test: Inhibition of mTOR in human MDA-MB-231 cells assessed as eEF2 hyperphosphorylation on Ser 56 at 0.1 to 1 uM after 30 mins by Western blotting; format: cell-based; procedure, shortened: as §3
MDA-MB-231 [18] = test: Reduction in ATP level in human MDA-MB-231 cells at 0.01 to 0.1 uM after 48 hrs by HPLC-UV analysis; format: functional, cell-based; procedure, shortened: as §2
[19] = biological target: T1, Hypoxia inducible factors; HIF-1-alpha, HIF-2-alpha (Homo sapiens, UniProt Q16665+Q99814); test: Inhibition of hypoxia-induced HIF1 activation in human T47D cells after 16 hrs by HRE3-TK-luciferase reporter gene assay; format: cell-based
Procedure, shortened: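 T47D cells carrying the pHRE3-TK-Luc reporter, grown in DMEM/F12 with 10% FBS; HIF-1 induced by hypoxia (1% O2). Activity reported as % inhibition of the induced control, calculated as [1 − (treated/control)] × 100.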

[20] = biological target: T1, Hypoxia inducible factors; HIF-1-alpha, HIF-2-alpha; test: Inhibition of 1, 10-phenanthroline-induced HIF1 activation in human T47D cells after 16 hrs by HRE3-TK-luciferase reporter gene assay; format: cell-based
T47D [21] = test: Ratio of IC50 for 1, 10-phenanthroline-induced HIF1 activation in human T47D cells to IC50 for hypoxia-induced HIF1 activation in human T47D cells; format: cell-based
[22] = biological target: T1, Hypoxia inducible factors; HIF-1-alpha, HIF-2-alpha; test: Inhibition of HIF1-mediated induction of Glut-1 mRNA expression in hypoxia-stimulated human T47D cells at 0.3 to 3 uM after 16 hrs by RT-PCR analysis; format: cell-based
[23] = biological target: T1, Hypoxia inducible factors; HIF-1-alpha, HIF-2-alpha; test: Inhibition of HIF1-mediated induction of VEGF mRNA expression in hypoxia-stimulated human T47D cells at 0.3 to 3 uM after 16 hrs by RT-PCR analysis; format: cell-based
[24] = biological target: T1, Hypoxia inducible factors; HIF-1-alpha, HIF-2-alpha; test: Inhibition of HIF1-mediated induction of cellular VEGF protein in hypoxia-stimulated human T47D cells at 0.3 uM after 16 hrs by ELISA; format: cell-based
[25] = biological target: T1, Hypoxia inducible factors; HIF-1-alpha, HIF-2-alpha; test: Inhibition of HIF1-mediated induction of secreted VEGF protein in hypoxia-stimulated human T47D cells at 0.3 uM after 16 hrs by ELISA; format: cell-based
[26] = biological target: T1, Hypoxia inducible factors; HIF-1-alpha, HIF-2-alpha; test: Inhibition of HIF1-mediated induction of cellular VEGF protein in hypoxia-stimulated human T47D cells at 3 uM after 16 hrs by ELISA; format: cell-based
[27] = biological target: T1, Hypoxia inducible factors; HIF-1-alpha, HIF-2-alpha; test: Inhibition of HIF1-mediated induction of secreted VEGF protein in hypoxia-stimulated human T47D cells at 3 uM after 16 hrs by ELISA; format: cell-based
[28] = biological target: T1, Hypoxia inducible factors; HIF-1-alpha, HIF-2-alpha; test: Inhibition of HIF1-mediated induction of Glut-1 mRNA expression in human T47D cells at 3 uM after 16 hrs by RT-PCR analysis under normoxic condition; format: cell-based
[29] = biological target: T1, Hypoxia inducible factors; HIF-1-alpha, HIF-2-alpha; test: Inhibition of HIF1-mediated induction of VEGF mRNA expression in human T47D cells at 3 uM after 16 hrs by RT-PCR analysis under normoxic condition; format: cell-based
[30] = biological target: T1, Hypoxia inducible factors; HIF-1-alpha, HIF-2-alpha; test: Inhibition of HIF1-mediated induction of cellular VEGF protein in human T47D cells at 3 uM after 16 hrs by ELISA under normoxic condition; format: cell-based
[31] = biological target: T1, Hypoxia inducible factors; HIF-1-alpha, HIF-2-alpha; test: Inhibition of HIF1-mediated induction of secreted VEGF protein in human T47D cells at 3 uM after 16 hrs by ELISA under normoxic condition; format: cell-based
T47D [32] = test: Inhibition of HIF1alpha protein accumulation under hypoxic condition in human T47D cells at 3 uM after 4 hrs by Western blot analysis; format: functional, cell-based
T47D [33] = test: Inhibition of 1, 10-phenanthroline-induced HIF1alpha protein accumulation in human T47D cells at 3 uM after 4 hrs by Western blot analysis; format: functional, cell-based
T47D [34] = test: Inhibition of HIF1beta protein accumulation under hypoxic condition in human T47D cells at 3 uM after 4 hrs by Western blot analysis; format: functional, cell-based
T47D [35] = test: Inhibition of 1, 10-phenanthroline-induced HIF1beta protein accumulation in human T47D cells at 3 uM after 4 hrs by Western blot analysis; format: functional, cell-based
T47D [36] = test: Inhibition of cellular respiration in human T47D cell at 0.03 to 1 uM by oxygen consumption assay; format: functional, cell-based
Procedure, shortened: (§4)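 Oxygen consumption of intact T47D cells measured with a Clark-type electrode, in serum-free DMEM/F12 at 30 °C.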

T47D [37] = test: Inhibition of cellular respiration in human T47D cells at 1 uM by oxygen consumption assay; format: functional; procedure, shortened: as §4
T47D [38] = test: Antiproliferative activity against human T47D cells assessed as cell viability by SRB assay; format: functional, cell-based
Procedure, shortened: (§5)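 Cells grown in DMEM/F12 with 10% FBS, penicillin and streptomycin; 96-well viability assay, 2-day or 6-day exposure, with medium (5% FBS) and compound renewed after 3 days in the 6-day study. Read by optical density; % inhibition = [1 − (ODtreated/ODcontrol)] × 100 versus medium control.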

MDA-MB-231 [39] = test: Antiproliferative activity against human MDA-MB-231 cells assessed as cell viability by SRB assay; format: functional, cell-based; procedure, shortened: as §5
PC-3 = test: Antiproliferative activity against human PC3 cells assessed as cell viability by SRB assay; format: functional, cell-based; procedure, shortened: as §5

C=C(C)[C@H]1Cc2c(ccc3c2O[C@@H]2COc4cc(OC)c(OC)cc4[C@@H]2C3=O)O1 [ROTENONE]
inactive: inhibition [8] | inhibition [9] | inhibition [10] | inhibition [13] | inhibition [14] | inhibition [15]
50%: Activity (T47D [7])
active: inhibition (MDA-MB-231 [1]) Dose-dependent effect | inhibition (T47D [2]) | Activity (MDA-MB-231 [3]) Dose-dependent effect | Activity (T47D [4]) Dose-dependent effect | Activity (T47D [5]) | Activity (T47D [6]) | inhibition [11] | Activity [12] | Activity [16] | Activity [17] | Activity (MDA-MB-231 [18])

CC(C)=CC(=O)O[C@@H]1CC[C@]2(C)[C@H]3CC[C@]45C[C@]4(CC[C@@H]5[C@@H]4C[C@H]([C@@H]5OC5(C)C)OC4O)[C@]3(C)[C@H](O)C[C@H]2C1(C)C (stereo not given in full) [SKIMMIAREPIN C]
active: inhibition [22] | inhibition [23] | inhibition [24] | inhibition [25] | inhibition [26] | inhibition [27] | inhibition (T47D [32]) | inhibition (T47D [36]) Dose-dependent effect | Activity (T47D [38]) | Activity (PC-3)
75%: inhibition at 1 µM (T47D [37])
0.068 µM: IC50 [19]
80: Ratio IC50 (T47D [21])
inactive: inhibition [28] | inhibition [29] | inhibition [30] | inhibition [31] | inhibition (T47D [33]) | inhibition (T47D [34]) | inhibition (T47D [35]) | Activity (MDA-MB-231 [39])
5.6 µM: IC50 [20]
